Assay results collected from several papers.
Compare with care: the assays were run in different laboratories.

| Structure (SMILES) | tested on | assay | test system | conditions | endpoint | result |
| --- | --- | --- | --- | --- | --- | --- |
| CC(C)C[C@H](NC(=O)[C@H](CC(C)C)NC(=O)[C@H](CCCCN)NC(=O)[C@H](CCCCN)NC(=O)[C@H](CC(C)C)NC(=O)[C@H](CCC(=O)O)NC(=O)[C@H](CCCCN)NC(=O)[C@H](CCCCN)NC(=O)[C@H](CC(C)C)NC(=O)[C@H](CC(C)C)NC(=O)[C@H](CCCCN)NC(=O)[C@H](CCCCN)NC(=O)[C@H](CC(C)C)NC(=O)[C@@H](N)CC(C)C)C(N)=O | HCCC9810 | cell growth or viability, CCK-8 | – | – | IC50 | 24600 nM |
| N.N.[Cl][Pt][Cl] | RS4-11 | cell growth or viability, ATP luminescence | – | 10 µM, 72 h | inhibition | 100% |
| N=C(CC(O)c1cc2c(F)cc(F)cc2c2cc(C(F)(F)F)ccc12)Nc1nc2ccccc2[nH]1 (stereo not drawn) | Plasmodium falciparum | parasite growth, ELISA | 3D7 | 72 h, blood stage | IC50 | 5590 nM |
| C[C@@H]1CC[C@H]2[C@@H](C)C(=O)O[C@@H]3O[C@@]4(C)CC[C@@H]1[C@]32OO4 | Plasmodium falciparum | parasite growth | DD2 | drug-resistant strain, blood stage | IC50 | 8.9 nM |
| N=C(CC(O)c1cc2c(F)cc(F)cc2c2cc(C(F)(F)F)ccc12)Nc1ccccc1I (stereo not drawn) | Plasmodium falciparum | parasite growth, ELISA | 3D7 | 72 h, blood stage | IC50 | 10.9 nM |
| CC(C)C[C@H](NC(=O)[C@H](CC(C)C)NC(=O)[C@H](CCCCN)NC(=O)[C@H](CCCCN)NC(=O)[C@H](CC(C)C)NC(=O)[C@H](CC(C)C)NC(=O)[C@H](CCCCN)NC(=O)[C@H](CCCCN)NC(=O)[C@H](CC(C)C)NC(=O)[C@H](CC(C)C)NC(=O)[C@H](CCCCN)NC(=O)[C@H](CCCCN)NC(=O)[C@H](CCC(=O)O)NC(=O)[C@@H](N)CC(C)C)C(N)=O | HCCC9810 | cell growth or viability, CCK-8 | – | – | IC50 | 6960 nM |
| CCN(CC)CCOc1ccc2c(c1)C(=O)c1cc(OCCN(CC)CC)ccc1-2 | Plasmodium falciparum | parasite growth | DD2 | drug-resistant strain, blood stage | IC50 | 556 nM |
| N=C(CC(O)c1cc2c(F)cc(F)cc2c2cc(C(F)(F)F)ccc12)Nc1nnc(-c2ccc(F)cc2)o1 (stereo not drawn) | Plasmodium falciparum | parasite growth, ELISA | 3D7 | 72 h, blood stage | IC50 | > 37000 nM |
| CC(C)C[C@H](NC(=O)[C@H](CCC(=O)O)NC(=O)[C@H](CCCCN)NC(=O)[C@H](CCCCN)NC(=O)[C@H](CC(C)C)NC(=O)[C@H](CC(C)C)NC(=O)[C@H](CCCCN)NC(=O)[C@H](CCCCN)NC(=O)[C@H](CC(C)C)NC(=O)[C@H](CC(C)C)NC(=O)[C@H](CCCCN)NC(=O)[C@H](CCCCN)NC(=O)[C@H](CC(C)C)NC(=O)[C@@H](N)CC(C)C)C(N)=O | HCCC9810 | cell growth or viability, CCK-8 | – | – | IC50 | 10200 nM |
| N=C(CC(O)c1cc2c(F)cc(F)cc2c2cc(C(F)(F)F)ccc12)NCc1ccc(F)cc1 (stereo not drawn) | Plasmodium falciparum | parasite growth, ELISA | 3D7 | 72 h, blood stage | IC50 | 1110 nM |
| CCN1CCN(Cc2ccc(Nc3nc4ccc(Oc5ccnc(NC(=O)C6CCN(C)CC6)c5)cc4n3C)cc2C(F)(F)F)CC1 | Plasmodium falciparum | parasite growth, SYBR Green | 3D7 | blood stage | EC50 | 210 nM |
| CO[C@H]1C[C@H](O[C@@H]2/C(C)=C/C[C@@H]3C[C@@H](C[C@]4(CC[C@H](C)[C@@H](C5CCCCC5)O4)O3)OC(=O)[C@@H]3C=C(C)/C(=N/O)[C@H]4OC/C(=C\C=C\[C@@H]2C)[C@]43O)O[C@@H](C)[C@@H]1O | Plasmodium falciparum | parasite growth | K1 | drug-resistant strain, blood stage | IC50 | 311 nM |
| COc1cc(NC(=N)CC(O)c2cc3c(F)cc(F)cc3c3cc(C(F)(F)F)ccc23)ccc1Br (stereo not drawn) | Plasmodium falciparum | parasite growth, ELISA | 3D7 | 72 h, blood stage | IC50 | 13.6 nM |
| COc1ccc2cc1Oc1ccc(cc1)C[C@H]1c3c(cc4c(c3Oc3cc5c(cc3OC)CCN(C)[C@@H]5C2)OCO4)CCN1C | Plasmodium falciparum | parasite growth | DD2 | drug-resistant strain, blood stage | IC50 | 136 nM |
| CC(C)C[C@H](NC(=O)[C@H](CC(C)C)NC(=O)[C@H](CCCCN)NC(=O)[C@H](CCCCN)NC(=O)[C@H](CC(C)C)NC(=O)[C@H](CC(C)C)NC(=O)[C@H](CCCCN)NC(=O)[C@H](CCCCN)NC(=O)[C@H](CC(C)C)NC(=O)[C@H](CCC(=O)O)NC(=O)[C@H](CCCCN)NC(=O)[C@H](CCCCN)NC(=O)[C@H](CC(C)C)NC(=O)[C@@H](N)CC(C)C)C(N)=O | HCCC9810 | cell growth or viability, CCK-8 | – | – | IC50 | 9400 nM |
